Reference: PMC4116675 (Molecular microbiology, 2014)
“Also recorded” adds a separate entry of the source.

B1: MucB: competes for MucA binding and can inhibit this cleavage (protein, UniProt P38108 22-316, looked up)
Sigma factor AlgU regulatory …: ADASDWLNRLAEADRQNSFQGTFVYERNGSFSTHEIWHRVESDGAVRERLLQLDGARQEVVRVDGRTQCISGGLADQLADAQLWPVRKFDPSQLASWYDLRLVGESRVAGRPAVVLAVTPRDQHRYGFELHLDRDTGLPLKSLLLNEKGQLLERFQFTQLNTGAAPAEDQLQAGAECQVVGPAKADGEKTVAWRSEWLPPGFTLTRSFMRRSPVTPDPVACLTYGDGLARFSVFIEPLHGAMVGDARSQLGPTVVVSKRLQTDDGGQMVTVVGEVPLGTAERVALSIRPEAAAQK
B2: MucA: anti-sigma factor; free MucA as competitor of resin-bound MucA (protein, UniProt P38107 1-194, looked up)
Sigma factor AlgU negative …: MSREALQETLSAVMDNEADELELRRVLAACGEDAELRSTWSRYQLARSVMHREPTLPKLDIAAAVSAALADEAAPPKAEKGPWRMVGRLAVAASVTLAVLAGVRLYNQNDALPQMAQQGTTPQIALPQVKGPAVLAGYSEEQGAPQVITNSSSSDTRWHEQRLPIYLRQHVQQSAVSGTESALPYARAASLENR

How the values were obtained:
[1] = test system: AlgW (substrate 35S-MucA, inhibitor MucB); assay: AlgW cleavage of 35S-MucA in the presence of MucB; format: biochemical, Pseudomonas aeruginosa; settings: for MucA cleavage level relative to WVF and AlgW alone (no MucB): Figs. 4B vs 4D, CupB5 peptide + WVF + MucB; for antagonism / relief of MucB inhibition in vitro: summary statement, WVF-activated AlgW cleavage of MucA with MucB
MucB [2] = settings: ref Lima et al., 2013; cited from earlier work
MucB [3] = assay: MucB oligomerization, gel-filtration chromatography; format: binding, Pseudomonas aeruginosa; settings: Fig. S2
[4] = test system: AlgW (substrate 35S-MucA); assay: WVF-activated AlgW cleavage of 35S-MucA with or without CupB5 peptides; format: biochemical, Pseudomonas aeruginosa; settings: Fig. 5C; GYYYTVV 300 μM, increasing WVF, fixed MucA (50 μM)
Method in brief: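 Ni-NTA-purified AlgW (0.5 μM trimer) cleaved 35S-MucA (50 μM) across a range of WVF peptide concentrations, with or without CupB5 peptides (300 μM). Protease addition started the reactions; cold 10% TCA quenched them at timed points. Acid-soluble products were scintillation-counted against total radioactivity, and rates were divided by substrate and enzyme concentrations. Values were averages ± SEM (n=2), fitted to rate = basal + Vmax/(1 + (Kact/[peptide])h).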

[5] = test system: P. aeruginosa strain PAO1 and derivatives; assay: Alginate production and mucoid phenotype on plasmid overexpression of proteins; format: cell-based, Pseudomonas aeruginosa; settings: Fig. 6A, 6B; for alginate production in PAO1-VE2 on plasmid-mediated overproduction: PAO1-VE2 (mucE overexpressed); for alginate production in PAO1-VE22 on plasmid-mediated overproduction: PAO1-VE22 (cupB5 overexpressed), 0.1% L-arabinose, 37°C, 24 h

Row | Molecule | MucA cleavage level relative to WVF and AlgW alone (no MucB) [1] | antagonism / relief of MucB inhibition in vitro [1] | alginate production in PAO1-VE2 on plasmid-mediated overproduction [5] | alginate production in PAO1-VE22 on plasmid-mediated overproduction [5] | further results
1 | GYYYT | approximately one-third | did antagonize MucB inhibition in vitro; also recorded: only partially relieve MucB inhibition in vitro |  |  | potency and cooperativity of activation, GYYYT vs GYYYTVV ([1]; Fig. 4D, WVF 150 μM, MucB present): occurred at lower peptide concentrations and was less cooperative as judged by the Hill constant than activation by the GYYYTVV peptide
2 | Lipopolysaccharides |  |  |  |  | binding to MucB and displacement of MucA (MucB [2]): bind MucB and competitively displace MucA
3 | GYYYTVV | approximately one-third | antagonized MucB inhibition in vitro; also recorded: only partially relieve MucB inhibition in vitro |  |  | change in MucB elution / conversion of MucB dimers to tetramers (MucB [3]): no substantial change in elution during gel-filtration chromatography; also recorded: did not convert MucB dimers into tetramers; change in maximum rate of MucA cleavage on adding CupB5 peptide [4]: increased almost two-fold
4 | B1 |  |  | decreased alginate production in PAO1-VE2 | plasmid-mediated MucB overproduction had this effect | 
5 | B2 |  |  | decreased alginate production in PAO1-VE2 | as did plasmid-mediated overproduction of MucA | 
